Reference: ChEMBL document CHEMBL5252535, “Design of nucleotide-mimetic and non-nucleotide inhibitors of the translation initiation factor eIF4E: Synthesis, structural and functional characterisation” (Eur J Med Chem, 2016)
Activity calls are given as the source filed them. The rule behind the calls is not given here.

Experiments:
Reticulocyte [1] = assay: Inhibition of cap dependent translation of renilla luciferase mRNA in pRHCVF RNA primed rabbit reticulocyte lysate at 100 uM incubated for 90 mins by […]; type: functional, subcellular; settings: Oryctolagus cuniculus
Method in brief: (§1)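 Rabbit reticulocyte lysate primed with 20 ng capped pRHCVF RNA (20 μL), 30 °C for 90 min, then on ice. Renilla (cap-dependent) and firefly (HCV IRES) luciferase read; final DMSO ≤1%; inhibition relative to 1% DMSO control set at 100%; m7GTP positive control. Three independent experiments, Student's t-test, S.D.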

[2] = molecular target: T1, Eukaryotic translation initiation factor 4E (Homo sapiens, UniProt P06730); assay: Inhibition of m7GDP fluorescent probe binding to recombinant eIF4E (unknown origin) assessed as dissociation constant by fluorescence polarization assay
T1 sequence (P06730 whole entry): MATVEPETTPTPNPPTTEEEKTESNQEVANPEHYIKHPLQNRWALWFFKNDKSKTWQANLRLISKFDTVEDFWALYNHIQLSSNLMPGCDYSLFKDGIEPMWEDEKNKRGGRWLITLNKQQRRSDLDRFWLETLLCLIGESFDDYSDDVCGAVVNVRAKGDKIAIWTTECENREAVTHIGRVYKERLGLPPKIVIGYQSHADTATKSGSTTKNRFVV

[3] = molecular target: T1, Eukaryotic translation initiation factor 4E; assay: Inhibition of P32-[alpha-GTP] cap radiolabelled RNA binding to recombinant eIF4E (unknown origin) assessed as decrease in cross linked RNA-eIF4E complex formation preincubated with UV radiation for 30 mins followed by RNase addition and measured after 30 mins by SDS-PAGE based autoradiographic analysis
HeLa [4] = assay: Inhibition of protein synthesis in methionine-starved human HeLa cells incubated for 24 hrs by scintillation counting based 35S-Met incorporation assay; type: functional, cell-based
Method in brief: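 HeLa cells seeded at 6 × 10^4 per well, grown 24 h to 70% confluency, treated 24 h; Met-starved 30 min in Met-free DMEM with fresh compound, then pulsed 30 min with 35S-Met. Cells washed, lysed, protein TCA-precipitated and scintillation counted; puromycin positive control; three independent occasions; IC50 derived.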

MCF7 = assay: Inhibition of protein synthesis in methionine-starved human MCF7 cells incubated for 24 hrs by scintillation counting based 35S-Met incorporation assay; type: functional, cell-based
Reticulocyte [5] = assay: Inhibition of HCV-IRES mediated cap-independent translation of firefly luciferase mRNA in rabbit reticulocyte lysate at 100 uM incubated for 90 mins by […]; type: functional, subcellular; settings: Oryctolagus cuniculus; method in brief: as §1
Reticulocyte [6] = assay: Inhibition of cap dependent translation of renilla luciferase mRNA in pRHCVF RNA primed rabbit reticulocyte lysate at 25 to 100 uM incubated for 90 mins by […]; type: functional, subcellular; settings: Oryctolagus cuniculus, dose 25-100 µM; method in brief: as §1
Reticulocyte [7] = assay: Inhibition of HCV-IRES mediated cap-independent translation of firefly luciferase mRNA in rabbit reticulocyte lysate at 25 to 100 uM incubated for 90 mins by […]; type: functional, subcellular; settings: Oryctolagus cuniculus, dose 25-100 µM; method in brief: as §1
HeLa [8] = assay: Downregulation of cMyc protein level in human HeLa cells at 50 to 100 uM incubated for 2 hrs by Western blot analysis; type: functional, cell-based; settings: dose 50-100 µM
Method in brief: (§2)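 HeLa cells treated 2 h; lysates probed by western blotting for c-myc and cyclin D1, actin as loading control.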

HeLa [9] = assay: Downregulation of cyclin D1 protein level in human HeLa cells at 50 to 100 uM incubated for 2 hrs by Western blot analysis; type: functional, cell-based; settings: dose 50-100 µM; method in brief: as §2
HeLa [10] = assay: Inhibition of cap dependent translation in human HeLa cells assessed as decrease in amount of RNA incorporated in polysomes at 25 uM incubated for 2 hrs by UV absorbance recording based assay; type: functional, cell-based
Method in brief: (§3)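 HeLa cells seeded in 15-cm dishes, grown 24 h to 70% confluency, treated 2 h; cycloheximide (0.1 mg/mL) added, cells harvested on ice and lysed (300 mM NaCl, 15 mM MgCl2, 15 mM Tris pH 7.5, heparin, cycloheximide, 0.1% Triton X-100). Lysates run on 10–60% sucrose gradients, 38,000 rpm 2 h; 1 mL fractions with continuous UV absorbance; polysome vs subpolysome areas compared; puromycin positive control.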

HeLa [11] = assay: Inhibition of cap dependent translation in human HeLa cells assessed as increase in sub-polysomal material at 50 to 100 uM incubated for 2 hrs by UV absorbance recording based assay; type: functional, cell-based; settings: dose 50-100 µM; method in brief: as §3

`Nc1nc2c(c(=O)[nH]1)[n+](Cc1ccccc1)cn2[C@@H]1O[C@H](CNS(=O)(=O)C(F)(F)F)[C@@H](O)[C@H]1O` was tested, and the inhibition (Reticulocyte [1]) was “Active”, the Kd [2] was 56.5 µM and the IC50 [3] was 12.6 µM. For the same molecule, the inhibition (HeLa [4]) was “inactive”, the inhibition (MCF7) was “inactive” and the inhibition (Reticulocyte [5]) was “inactive”.

`C[n+]1cn([C@@H]2O[C@H](COP(=O)(O)OP(=O)(O)OP(=O)(O)O)[C@@H](O)[C@H]2O)c2nc(N)[nH]c(=O)c21` was tested, and the inhibition (HeLa [4]) was “inactive” and the inhibition (MCF7) was “inactive”.

With `CC(C)CNC(=S)N(Cc1ccccc1)Cc1cc2cc3c(cc2[nH]c1=O)OCO3` the Kd [2] was 57.8 µM, the inhibition (Reticulocyte [6]) was “Active” and the inhibition (Reticulocyte [7]) was “inactive”. The Activity (HeLa [8]) was “Active”, the Activity (HeLa [9]) was “Active” and the inhibition (HeLa [10]) was “Active”. The inhibition (HeLa [11]) was “Active”.

For `C[n+]1cn([C@@H]2O[C@H](COP(=O)(O)O)[C@@H](O)[C@H]2O)c2nc(N)[nH]c(=O)c21`, the inhibition (HeLa [4]) was “inactive” and the inhibition (MCF7) was “inactive”.

In the case of `C[n+]1cn([C@@H]2O[C@H](CNS(=O)(=O)c3ccc(C(=O)O)cc3)[C@@H](O)[C@H]2O)c2nc(N)[nH]c(=O)c21`, the inhibition (Reticulocyte [1]) is reported as “Active”, the inhibition (HeLa [4]) is reported as “inactive” and the inhibition (MCF7) is reported as “inactive”. For the same molecule, the inhibition (Reticulocyte [5]) was “inactive”.
